Measured values reported in ChEMBL document CHEMBL2010756, “New 4-[(5-arylidene-2-arylimino-4-oxo-3-thiazolidinyl)methyl]benzoic acids active as protein tyrosine phosphatase inhibitors endowed with insulinomimetic effect on mouse C2C12 skeletal muscle cells” (Eur J Med Chem, 2012).
Activity calls are given as the source filed them. The calls are words filed in the database; no cut-off is given here.

Columns and labels:
C2C12 = test: Cytotoxicity against mouse C2C12 cells at 25 uM after 2 hrs by MTT assay; type: cell-based; settings: c2c12, 2 h
Outline: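 C2C12 myoblasts were differentiated 4 days in DMEM/2% horse serum, then serum-starved 20 h. Compounds at 25 µM final (DMSO vehicle) were given for 2 h. MTT was added at 0.5 mg/ml final, 37 °C for 2 h. Cells were lysed in DMSO and formazan read at 570 nm, expressed as % of DMSO control, mean ± SE of three replicates.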

Homo sapiens [1] = organism: Homo sapiens; test: Selectivity ratio of IC50 for human recombinant TCPTP to IC50 for human recombinant PTP1B
Outline: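 IC50 values were from initial p-nitrophenylphosphate hydrolysis (400 nm) in pH 7.0 β,β-dimethylglutarate/EDTA/DTT buffer, fitted to a four-parameter equation. PTP1B (recombinant human, GST cleaved) was assayed at 37 °C with substrate at its Km. Commercial recombinant TC-PTP (0.02 µg) was assayed with 2.8 mM p-nitrophenylphosphate, stopped with KOH. The ratio is TC-PTP IC50 over PTP1B IC50.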

Homo sapiens [2] = organism: Homo sapiens; test: Selectivity ratio of IC50 for human recombinant LMW-PTP IF2 to IC50 for human recombinant LMW-PTP IF1
Outline: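 Recombinant human LMW-PTP IF1 and IF2 (GST cleaved off) were assayed at 37 °C in pH 7.0 β,β-dimethylglutarate/EDTA/DTT buffer. Fixed p-nitrophenylphosphate equal to each isoform's Km was used, with p-nitrophenolate read at 400 nm. IC50 came from fitting vi/v0 against inhibitor concentration to a four-parameter equation. The ratio is IF2 IC50 over IF1 IC50.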

[3] = target: T1, Low molecular weight phosphotyrosine protein phosphatase (Homo sapiens, UniProt P24666); test: Competitive inhibition of GST-tagged human recombinant LMW-PTP IF2 expressed in Escherichia coli TB1 using p-nitrophenylphosphate as substrate by Line-Weaver Burk plot
T1 sequence (P24666 whole entry): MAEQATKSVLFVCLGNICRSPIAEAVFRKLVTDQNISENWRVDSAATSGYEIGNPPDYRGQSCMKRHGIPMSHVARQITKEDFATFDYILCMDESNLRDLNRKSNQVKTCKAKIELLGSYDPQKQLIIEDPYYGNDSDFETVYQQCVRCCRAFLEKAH
Outline: (§1)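 Human enzymes were expressed in E. coli TB1 as GST fusions and purified on glutathione-Sepharose. GST was removed by thrombin (3 h, 37 °C), followed by gel filtration. Assays ran at 37 °C in pH 7.0 buffer (0.075 M β,β-dimethylglutarate, 1 mM EDTA, 5 mM DTT) with p-nitrophenylphosphate, read at 400 nm. Initial rates were measured in triplicate at differing substrate and inhibitor levels, and apparent Km was plotted against inhibitor concentration to give Ki.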

[4] = target: T2, Tyrosine-protein phosphatase non-receptor type 1 (Homo sapiens, UniProt P18031); test: Competitive inhibition of GST-tagged human recombinant PTP1B expressed in Escherichia coli TB1 using p-nitrophenylphosphate as substrate by Line-Weaver Burk plot; outline: as §1
T2 sequence (P18031 whole entry): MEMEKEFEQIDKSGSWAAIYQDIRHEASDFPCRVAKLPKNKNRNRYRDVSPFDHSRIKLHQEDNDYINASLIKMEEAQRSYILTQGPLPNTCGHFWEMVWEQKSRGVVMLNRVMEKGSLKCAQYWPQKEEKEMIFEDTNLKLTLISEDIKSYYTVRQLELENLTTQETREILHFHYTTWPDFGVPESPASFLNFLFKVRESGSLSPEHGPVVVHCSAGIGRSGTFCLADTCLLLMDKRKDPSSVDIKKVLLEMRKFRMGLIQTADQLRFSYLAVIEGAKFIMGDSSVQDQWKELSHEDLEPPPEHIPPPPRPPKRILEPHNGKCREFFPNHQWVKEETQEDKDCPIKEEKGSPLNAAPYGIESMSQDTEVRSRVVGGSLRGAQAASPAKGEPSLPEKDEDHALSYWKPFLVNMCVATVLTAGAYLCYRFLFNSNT

[5] = target: T3, Tyrosine-protein phosphatase non-receptor type 2 (Homo sapiens, UniProt P17706); test: Competitive inhibition of human recombinant TCPTP using p-nitrophenylphosphate as substrate by Line-Weaver Burk plot
T3 sequence (P17706 whole entry): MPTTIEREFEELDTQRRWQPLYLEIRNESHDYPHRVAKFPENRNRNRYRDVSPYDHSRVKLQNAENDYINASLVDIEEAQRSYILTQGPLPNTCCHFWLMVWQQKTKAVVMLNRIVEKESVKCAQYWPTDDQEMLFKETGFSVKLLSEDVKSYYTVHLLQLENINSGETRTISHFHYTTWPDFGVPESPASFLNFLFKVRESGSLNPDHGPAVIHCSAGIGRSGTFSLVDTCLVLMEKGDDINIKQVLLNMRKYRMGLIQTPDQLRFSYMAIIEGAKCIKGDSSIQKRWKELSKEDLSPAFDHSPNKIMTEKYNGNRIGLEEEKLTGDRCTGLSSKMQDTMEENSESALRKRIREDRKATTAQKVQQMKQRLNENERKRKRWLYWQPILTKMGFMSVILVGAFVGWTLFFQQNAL

[6] = target: T4, Tyrosine-protein phosphatase non-receptor type 1 (Mus musculus) (UniProt P35821); test: Inhibition of PTP1B in mouse C2C12 cells assessed as increase in intracellular 2-deoxyglucose uptake using [3H]glucose as substrate at 25 uM after 90 mins by scintillation counting; type: cell-based
T4 sequence (whole entry): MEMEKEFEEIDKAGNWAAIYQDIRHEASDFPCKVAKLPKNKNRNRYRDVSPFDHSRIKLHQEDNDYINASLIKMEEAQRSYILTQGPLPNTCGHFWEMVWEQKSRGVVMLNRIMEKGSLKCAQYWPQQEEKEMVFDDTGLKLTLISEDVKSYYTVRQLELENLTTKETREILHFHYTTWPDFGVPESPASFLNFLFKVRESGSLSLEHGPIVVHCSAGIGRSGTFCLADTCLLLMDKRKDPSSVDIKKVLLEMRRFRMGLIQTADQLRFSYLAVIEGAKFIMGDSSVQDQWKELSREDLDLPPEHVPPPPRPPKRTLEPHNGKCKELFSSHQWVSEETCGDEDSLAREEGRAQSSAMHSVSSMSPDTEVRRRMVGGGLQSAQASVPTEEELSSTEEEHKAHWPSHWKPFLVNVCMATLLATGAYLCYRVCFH
Outline: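 C2C12 myotubes were differentiated and serum-starved 20 h, then treated 90 min with 25 µM compound (1.2% DMSO). Insulin 10 nM for 30 min was the positive control. 0.1 µCi 2-deoxy-D-[3H]glucose in Ringer–Hepes was taken up 15 min at 37 °C. Cells were washed with cold PBS, lysed in 0.2 M NaOH and counted by scintillation, normalized to protein. Mean ± SE of three replicates.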

[7] = target: T1, Low molecular weight phosphotyrosine protein phosphatase; test: Competitive inhibition of GST-tagged human recombinant LMW-PTP IF1 expressed in Escherichia coli TB1 using p-nitrophenylphosphate as substrate by Line-Weaver Burk plot; outline: as §1
[8] = target: T4, Tyrosine-protein phosphatase non-receptor type 1 (Mus musculus); test: Inhibition of PTP1B in mouse C2C12 cells assessed as increase in insulin receptor beta tyrosine phosphorylation at 25 uM; type: cell-based
Outline: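 Differentiated, 20 h serum-starved C2C12 myotubes were exposed to 25 µM compound (1.2% DMSO) for 90 min at 37 °C. Insulin 10 nM for 30 min served as positive control. Lysates in SDS sample buffer were run on SDS-PAGE and western blotted for phospho-IRβ, normalized to actin, in at least three experiments.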

| Compound | Activity (C2C12) | Ratio IC50 (Homo sapiens [1]) | Ratio IC50 (Homo sapiens [2]) | IC50 [3] | IC50 [4] | IC50 [5] | inhibition [6] | IC50 [7] | inhibition [8] | Ki [4] |
| --- | --- | --- | --- | --- | --- | --- | --- | --- | --- | --- |
| O=C(O)c1ccc(CN2C(=O)/C(=C/c3cccc(Oc4ccccc4)c3)S/C2=N\c2ccc(C(F)(F)F)cc2)cc1 | Non-toxic | 2 | > 3 | > 150 µM | 10.4 µM | 20.6 µM | Active | 13.7 µM |  |  |
| O=C(O)c1ccc(CN2C(=O)/C(=C/c3ccc4ccccc4c3)S/C2=N\c2ccc(C(F)(F)F)cc2)cc1 | Non-toxic | > 2 | > 3 | 15.2 µM | 2.4 µM | 20.2 µM | Active | 5.8 µM | Active |  |
| O=C(O)c1ccc(CN2C(=O)/C(=C/c3cccc(OCc4ccccc4)c3)S/C2=N\c2ccc(C(F)(F)F)cc2)cc1 | Non-toxic | > 2 | > 3 | > 150 µM | 5.6 µM | > 100 µM | Active | 12 µM | Active |  |
| O=C(O)c1ccc(CN2C(=O)/C(=C/c3ccc(Oc4ccccc4)cc3)S/C2=N\c2ccc(C(F)(F)F)cc2)cc1 | Non-toxic | 7.1 | > 3 | 33.2 µM | 2.2 µM | 15.6 µM |  | 7.3 µM |  |  |
| COc1ccc(/N=C2\S/C(=C\c3ccc(Oc4ccccc4)cc3)C(=O)N2Cc2ccc(C(=O)O)cc2)cc1 | Non-toxic | > 2 |  | 18 µM | 2.5 µM | 7.1 µM | inactive | 11.2 µM | Active |  |
| O=C(O)c1ccc(CN2C(=O)/C(=C/c3ccc(OCc4ccccc4)cc3)S/C2=N\c2ccc(C(F)(F)F)cc2)cc1 | Non-toxic | > 2 | > 3 | 25.4 µM | 1.4 µM | 2.2 µM | Active | 4 µM | Active | 1.2 µM |
| COc1ccc(/N=C2\S/C(=C\c3cccc(Oc4ccccc4)c3)C(=O)N2Cc2ccc(C(=O)O)cc2)cc1 | Non-toxic | > 2 | > 3 | 21.8 µM | 10.9 µM | 20.5 µM | inactive | 12 µM | Active |  |
| COc1ccc(/N=C2\S/C(=C\c3cccc(OCc4ccccc4)c3)C(=O)N2Cc2ccc(C(=O)O)cc2)cc1 | Non-toxic | > 2 | > 3 | 17.5 µM | 5.1 µM | 11.6 µM | inactive | 9.6 µM | Active |  |
| COc1ccc(/N=C2\S/C(=C\c3ccc(OCc4ccccc4)cc3)C(=O)N2Cc2ccc(C(=O)O)cc2)cc1 | Non-toxic | > 2 | 1.4 | 9.1 µM | 3 µM | 9.5 µM | inactive | 6.4 µM | inactive |  |
| COc1ccc(/N=C2\S/C(=C\c3ccc4ccccc4c3)C(=O)N2Cc2ccc(C(=O)O)cc2)cc1 | Non-toxic | > 2 |  | 11.7 µM | 9 µM | 27 µM |  | 11.6 µM |  |  |
